# Experiments:
# [1] = test system: UACC-62; experiment: Growth inhibition of human UACC62 cells after 48 hrs by SRB assay; type: functional; settings: UACC-62, 48 h; for TGI: read-out: pTGI (converted)
# In short: (§1)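 NCI 60-cell-line screen. Cells grown in RPMI1640 with 5% fetal calf serum and 2 mM L-glutamine, with inoculum density set by cell line. Preincubated 24 h, then given compound in DMSO at 10^-4 to 10^-8 M (five 10-fold steps) for 48 h continuous exposure. Growth measured by SRB protein assay. GI50, TGI and LC50 reported as –log molar.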
# [2] = test system: EKVX; experiment: Growth inhibition of human EKVX cells after 48 hrs by SRB assay; type: functional; settings: for TGI: read-out: pTGI (converted); in short: as §1
# [3] = test system: SNB-75; experiment: Growth inhibition of human SNB75 cells after 48 hrs by SRB assay; type: functional; settings: SNB-75, 48 h; in short: as §1
# [4] = Growth inhibition of human Hs 578T cells after 48 hrs by SRB assay; type: functional; in short: as §1
# [5] = test system: T47D; experiment: Growth inhibition of human T47D cells after 48 hrs by SRB assay; type: functional; settings: for TGI: read-out: pTGI (converted); in short: as §1
# [6] = test system: SW-620; experiment: Growth inhibition of human SW620 cells after 48 hrs by SRB assay; type: functional; settings: SW-620, 48 h; for TGI: read-out: pTGI (converted); in short: as §1
# [7] = test system: SK-MEL-28; experiment: Growth inhibition of human SK-MEL-28 cells after 48 hrs by SRB assay; type: functional; settings: SK-MEL-28, 48 h; for TGI: read-out: pTGI (converted); in short: as §1
# [8] = test system: OVCAR-8; experiment: Growth inhibition of human OVCAR8 cells after 48 hrs by SRB assay; type: functional; settings: OVCAR-8, 48 h; for TGI: read-out: pTGI (converted); in short: as §1
# [9] = test system: SK-OV-3; experiment: Growth inhibition of human SKOV3 cells after 48 hrs by SRB assay; type: functional; settings: SK-OV-3, 48 h; for TGI: read-out: pTGI (converted); in short: as §1
# [10] = test system: SK-MEL-5; experiment: Growth inhibition of human SK-MEL-5 cells after 48 hrs by SRB assay; type: functional; settings: SK-MEL-5, 48 h; for TGI: read-out: pTGI (converted); in short: as §1
# [11] = test system: MDA-MB-435; experiment: Growth inhibition of human MDA-MB-435 cells after 48 hrs by SRB assay; type: functional; settings: MDA-MB-435, 48 h; for TGI: read-out: pTGI (converted); in short: as §1
# [12] = test system: K562; experiment: Growth inhibition of human K562 cells after 48 hrs by SRB assay; type: functional; settings: K562, 48 h; for TGI: read-out: pTGI (converted); in short: as §1
# [13] = test system: NCI-H322M; experiment: Growth inhibition of human NCI-H322M cells after 48 hrs by SRB assay; type: functional; settings: for TGI: read-out: pTGI (converted); in short: as §1
# [14] = test system: U-251; experiment: Growth inhibition of human U251 cells after 48 hrs by SRB assay; type: functional; settings: U-251, 48 h; for TGI: read-out: pTGI (converted); in short: as §1
# [15] = test system: NCI-H460; experiment: Growth inhibition of human NCI-H460 cells after 48 hrs by SRB assay; type: functional; settings: NCI-H460, 48 h; for TGI: read-out: pTGI (converted); in short: as §1
# [16] = test system: HL-60(TB); experiment: Growth inhibition of human HL-60(TB) cells after 48 hrs by SRB assay; type: functional; settings: HL-60, 48 h; for TGI: read-out: pTGI (converted)
# In short: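 NCI 60-cell-line screen: cells grown in RPMI1640 with 5% fetal calf serum and 2 mM L-glutamine, preincubated 24 h, then exposed to compound in DMSO at five concentrations (10^-4 to 10^-8 M) for 48 h continuous exposure. Growth estimated by sulforhodamine B protein assay; reported as pGI50 (-log molar concentration inhibiting net cell growth by 50%).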
# [17] = test system: HCT-116; experiment: Growth inhibition of human HCT116 cells after 48 hrs by SRB assay; type: functional; settings: HCT-116, 48 h; for TGI: read-out: pTGI (converted); in short: as §1
# [18] = test system: IGROV-1; experiment: Growth inhibition of human IGROV1 cells after 48 hrs by SRB assay; type: functional; settings: IGROV-1, 48 h; for TGI: read-out: pTGI (converted); in short: as §1
# [19] = test system: HCC 2998; experiment: Growth inhibition of human HCC2998 cells after 48 hrs by SRB assay; type: functional; settings: HCC 2998, 48 h; for TGI: read-out: pTGI (converted); in short: as §1
# [20] = test system: 786-0; experiment: Growth inhibition of human 786-0 cells after 48 hrs by SRB assay; type: functional; settings: 786-0, 48 h; for TGI: read-out: pTGI (converted); in short: as §1
# [21] = test system: OVCAR-4; experiment: Growth inhibition of human OVCAR4 cells after 48 hrs by SRB assay; type: functional; settings: OVCAR-4, 48 h; for TGI: read-out: pTGI (converted); in short: as §1
# [22] = test system: SR; experiment: Growth inhibition of human SR cells after 48 hrs by SRB assay; type: functional; settings: for TGI: read-out: pTGI (converted); in short: as §1
# [23] = test system: NCI/ADR-RES; experiment: Growth inhibition of human NCI/ADR-RES cells after 48 hrs by SRB assay; type: functional; settings: for TGI: read-out: pTGI (converted); in short: as §1
# [24] = test system: HOP-62; experiment: Growth inhibition of human HOP62 cells after 48 hrs by SRB assay; type: functional; settings: HOP-62, 48 h; for TGI: read-out: pTGI (converted); in short: as §1
# [25] = test system: SF-539; experiment: Growth inhibition of human SF539 cells after 48 hrs by SRB assay; type: functional; settings: SF-539, 48 h; for TGI: read-out: pTGI (converted); in short: as §1
# [26] = test system: SF-268; experiment: Growth inhibition of human SF268 cells after 48 hrs by SRB assay; type: functional; settings: SF-268, 48 h; for TGI: read-out: pTGI (converted); in short: as §1
# [27] = test system: SF-295; experiment: Growth inhibition of human SF295 cells after 48 hrs by SRB assay; type: functional; settings: SF-295, 48 h; for TGI: read-out: pTGI (converted); in short: as §1
# [28] = test system: Malme-3M; experiment: Growth inhibition of human MALME-3M cells after 48 hrs by SRB assay; type: functional; settings: for TGI: read-out: pTGI (converted); in short: as §1
# [29] = test system: M14; experiment: Growth inhibition of human M14 cells after 48 hrs by SRB assay; type: functional; settings: M14, 48 h; for TGI: read-out: pTGI (converted); in short: as §1
# [30] = test system: HCT-15; experiment: Growth inhibition of human HCT15 cells after 48 hrs by SRB assay; type: functional; settings: HCT-15, 48 h; for TGI: read-out: pTGI (converted); in short: as §1
# [31] = test system: HT-29; experiment: Growth inhibition of human HT-29 cells after 48 hrs by SRB assay; type: functional; settings: HT-29, 48 h; in short: as §1
# [32] = test system: UO-31; experiment: Growth inhibition of human UO31 cells after 48 hrs by SRB assay; type: functional; settings: UO-31, 48 h; for TGI: read-out: pTGI (converted); in short: as §1
# [33] = test system: DU-145; experiment: Growth inhibition of human DU145 cells after 48 hrs by SRB assay; type: functional; settings: DU-145, 48 h; for TGI: read-out: pTGI (converted); in short: as §1
# [34] = test system: CAKI-1; experiment: Growth inhibition of human Caki1 cells after 48 hrs by SRB assay; type: functional; settings: CAKI-1, 48 h; for TGI: read-out: pTGI (converted); in short: as §1
# [35] = test system: NCI-H460; experiment: Cytotoxicity against human NCI-H460 cells after 72 hrs by SRB assay; type: functional, cell-based; settings: NCI-H460, 72 h
# In short: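 NCI-H460 (ATCC) cells seeded in 96-well plates in growth medium. Scalar drug concentrations added 24 h after plating, then 72 h exposure. Surviving cells stained with sulforhodamine B, OD read at 570 nm. IC50 (50% growth inhibition) fitted from dose–response curves. Mean ± SE of at least three independent experiments.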
structure (smiles),measurement,setting,value
COc1ccc(C2CC(c3cc(OC)c(OC)c(OC)c3)=NN2)cc1 (stereo not given),GI50,[1],7.94 µM
same,TGI,[1],> 100 µM
same,GI50,[2],10 µM
same,TGI,[2],> 100 µM
same,GI50,[3],3.98 µM
same,GI50,[4],15.8 µM
same,TGI,[4]; read-out: pTGI (converted),> 100 µM
same,GI50,[5],3.98 µM
same,TGI,[5],> 100 µM
same,GI50,[6],5.01 µM
same,TGI,[6],> 100 µM
same,GI50,[7],39.8 µM
same,TGI,[7],> 100 µM
same,GI50,[8],25.1 µM
same,TGI,[8],> 100 µM
same,GI50,[9],12.6 µM
same,TGI,[9],> 100 µM
same,GI50,[10],3.98 µM
same,TGI,[10],25.1 µM
same,GI50,[11],3.16 µM
same,TGI,[11],20 µM
same,GI50,[12],2.51 µM
same,TGI,[12],> 100 µM
same,GI50,[13],79.4 µM
same,TGI,[13],> 100 µM
same,GI50,[14],3.98 µM
same,TGI,[14],> 100 µM
same,GI50,[15],3.16 µM
same,TGI,[15],30.2 µM
same,GI50,[16],2 µM
same,TGI,[16],12.6 µM
same,GI50,[17],3.98 µM
same,TGI,[17],> 100 µM
same,GI50,[18],6.31 µM
same,TGI,[18],> 100 µM
same,GI50,[19],10 µM
same,TGI,[19],39.8 µM
same,GI50,[20],20 µM
same,TGI,[20],> 100 µM
same,GI50,[21],12.6 µM
same,TGI,[21],> 100 µM
same,GI50,[22],1 µM
same,TGI,[22],3.98 µM
same,GI50,[23],6.31 µM
same,TGI,[23],> 100 µM
same,GI50,[24],31.6 µM
same,TGI,[24],> 100 µM
same,GI50,[25],6.31 µM
same,TGI,[25],39.8 µM
same,GI50,[26],20 µM
same,TGI,[26],> 100 µM
same,GI50,[27],5.01 µM
same,TGI,[27],> 100 µM
same,GI50,[28],25.1 µM
same,TGI,[28],> 100 µM
same,GI50,[29],12.6 µM
same,TGI,[29],> 100 µM
same,GI50,[30],3.16 µM
same,TGI,[30],> 100 µM
same,GI50,[31],3.98 µM
same,TGI,[31]; read-out: pTGI (converted),> 100 µM
same,GI50,[32],5.01 µM
same,TGI,[32],> 100 µM
same,GI50,[33],31.6 µM
same,TGI,[33],> 100 µM
same,GI50,[34],7.94 µM
same,TGI,[34],63.1 µM
COc1cc(C2CC(c3cccc(Br)c3)=NN2C(C)=O)cc(OC)c1OC (stereo not given),GI50,[1],0.2 µM
same,TGI,[1],20 µM
same,GI50,[2],0.631 µM
same,TGI,[2],> 100 µM
same,GI50,[3],0.398 µM
same,TGI,[3]; read-out: pTGI (converted),> 100 µM
same,TGI,[5],39.8 µM
same,GI50,[6],0.316 µM
same,TGI,[6],> 100 µM
same,GI50,[7],0.794 µM
same,TGI,[7],63.1 µM
same,GI50,[8],0.631 µM
same,TGI,[8],> 100 µM
same,GI50,[9],0.501 µM
same,TGI,[9],63.1 µM
same,IC50,[35],0.35 µM
same,GI50,[10],0.251 µM
same,TGI,[10],12.6 µM
same,GI50,[11],0.0501 µM
same,TGI,[11],0.251 µM
same,GI50,[12],0.126 µM
same,TGI,[12],12.6 µM
same,GI50,[13],0.501 µM
same,TGI,[13],> 100 µM
same,GI50,[14],0.501 µM
same,TGI,[14],31.6 µM
same,GI50,[15],0.316 µM
same,TGI,[15],12.6 µM
same,GI50,[16],0.251 µM
same,TGI,[16],0.501 µM
same,GI50,[17],0.501 µM
same,TGI,[17],> 100 µM
same,GI50,[18],2 µM
same,TGI,[18],> 100 µM
same,GI50,[19],1.58 µM
same,TGI,[19],25.1 µM
same,GI50,[20],0.794 µM
same,TGI,[20],> 100 µM
same,GI50,[21],0.631 µM
same,TGI,[21],> 100 µM
same,GI50,[22],0.0398 µM
same,TGI,[22],> 100 µM
same,GI50,[23],0.398 µM
same,TGI,[23],> 100 µM
same,GI50,[24],1 µM
same,TGI,[24],79.4 µM
same,GI50,[25],0.316 µM
same,TGI,[25],10 µM
same,GI50,[26],1 µM
same,TGI,[26],79.4 µM
same,GI50,[27],0.2 µM
same,TGI,[27],12.6 µM
same,TGI,[28],50.1 µM
same,GI50,[29],0.631 µM
same,TGI,[29],63.1 µM
same,GI50,[30],0.316 µM
same,TGI,[30],31.6 µM
same,GI50,[32],12.6 µM
same,TGI,[32],> 100 µM
same,GI50,[33],0.398 µM
same,TGI,[33],12.6 µM
same,GI50,[34],0.251 µM
same,TGI,[34],39.8 µM

# — ChEMBL document CHEMBL1221342, “Synthesis and in vitro antitumor activity of new 4,5-dihydropyrazole derivatives” (Bioorg Med Chem, 2010)
